Experiment [1] deals with HepG2. In words: Cytotoxicity against HEPG2 cells assessed as surviving fraction at 1 ug/ml after 48 hrs by ELISA. It is filed as functional, Homo sapiens. In outline:
(§1)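 SRB assay in human liver carcinoma HEPG2 or lung carcinoma H460 cells. Cells are seeded at 10⁴ per well and allowed to attach for 24 h. Compound is added at 0, 1, 2.5, 5 and 10 µg/ml, in triplicate wells per dose, for 48 h continuous exposure at 37 °C in 5% CO₂. Cells are then fixed and stained with sulforhodamine B. Bound dye is recovered in Tris-EDTA and read on an ELISA reader. Surviving fraction is plotted against concentration. Cisplatin is the positive control.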

Experiment [2] deals with HepG2. In words: Cytotoxicity against HEPG2 cells assessed as surviving fraction at 2.5 ug/ml after 48 hrs by ELISA. It is filed as functional, Homo sapiens. Put shortly: as §1
Experiment [3] concerns HepG2. In words: Cytotoxicity against HEPG2 cells assessed as surviving fraction at 10 ug/ml after 48 hrs by ELISA. It is filed as functional, Homo sapiens. Put shortly: as §1
Experiment [4] relates to NCI-H460. In words: Cytotoxicity against human H460 cells assessed as surviving fraction at 5 ug/ml after 48 hrs by ELISA. It is filed as functional. Put shortly: as §1
Experiment [5] concerns NCI-H460. In words: Cytotoxicity against human H460 cells assessed as surviving fraction at 1 ug/ml after 48 hrs by ELISA. It is filed as functional. In outline:
as §1

Experiment [6] deals with NCI-H460. In words: Cytotoxicity against human H460 cells assessed as surviving fraction at 2.5 ug/ml after 48 hrs by ELISA. The experiment is classed as functional. Put shortly: as §1
For experiment [7], the system named is HepG2. In words: Cytotoxicity against HEPG2 cells assessed as surviving fraction at 5 ug/ml after 48 hrs by ELISA. The experiment is classed as functional, Homo sapiens. Put shortly:
as §1

Experiment [8] has as its system NCI-H460. In words: Cytotoxicity against human H460 cells assessed as surviving fraction at 10 ug/ml after 48 hrs by ELISA. The experiment is classed as functional. Put shortly: as §1
In another experiment the test system is Pseudomonas aeruginosa. In words: Antimicrobial activity against Pseudomonas aeruginosa. It is filed as functional. Put shortly: (§2)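 Disk diffusion. A sterile filter-paper disk saturated with a measured quantity of sample is placed on agar heavily seeded with a spore suspension of the test organism. Bacteria are grown on nutrient agar and fungi on Dox's medium. The diameter of the clear inhibition zone around the disk is taken as the inhibitory measure. Ampicillin is the antibacterial reference and nystatin the antifungal reference.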

Another experiment deals with Neisseria gonorrhoeae. In words: Antimicrobial activity against Neisseria gonorrhoeae. The experiment is classed as functional. Put shortly:
as §2

In another experiment the test system is Saccharomyces cerevisiae. In words: Antimicrobial activity against Saccharomyces cerevisiae. It is filed as functional. In outline:
as §2

The test system of the next experiment is Staphylococcus aureus. In words: Antimicrobial activity against Staphylococcus aureus. The experiment is classed as functional. In outline: as §2
In a further experiment the test system is Candida albicans. In words: Antimicrobial activity against Candida albicans. It is filed as functional. In outline:
as §2

In the next experiment the test system is Enterococcus faecalis. In words: Antimicrobial activity against Streptococcus faecalis. The experiment is classed as functional. Put shortly:
as §2

The next experiment has as its system Bacillus subtilis. In words: Antimicrobial activity against Bacillus subtilis. The experiment is classed as functional. Put shortly: as §2
A further experiment relates to Escherichia coli. In words: Antimicrobial activity against Escherichia coli. The experiment is classed as functional. In outline:
as §2

For `COc1ccc(-c2cc(C#N)c3c(=O)[nH]c(=S)[nH]c3n2)cc1`, the Activity in the experiment on HepG2 [1] came to 1.046; in the experiment with HepG2 [2], 0.968; with HepG2 [3], 0.914; in the experiment with NCI-H460 [4], 0.836; with NCI-H460 [5], 0.948; with NCI-H460 [6], 0.897. Moreover, the Activity is 0.941 with HepG2 [7] and 0.808 in the experiment with NCI-H460 [8].

Take `N#Cc1cc(-c2ccccc2)nc2[nH]c(=S)[nH]c(=O)c12`: the “inhibition zone (IZ)” value in the experiment with Pseudomonas aeruginosa amounted to 11 mm; with Neisseria gonorrhoeae, 12 mm; in the experiment with Saccharomyces cerevisiae, 12 mm; in the experiment with Staphylococcus aureus it was 11 mm; with Candida albicans, 12 mm; with Enterococcus faecalis, 12 mm. Moreover, the “inhibition zone (IZ)” value in the experiment with Bacillus subtilis stood at 11 mm; with Escherichia coli it was 12 mm.

With `CCOC(=O)c1c(-c2ccccc2)nc2[nH]c(=S)[nH]c(=O)c2c1C(=O)OCC`, the Activity in the experiment on HepG2 [1] was 0.968; in the experiment on HepG2 [2], 0.914; with HepG2 [3] it was 0.805; with NCI-H460 [4], 0.771; in the experiment on NCI-H460 [5], 0.855; with NCI-H460 [6], 0.827. For the same compound, the Activity in the experiment with HepG2 [7] is 0.841; in the experiment with NCI-H460 [8], 0.72. Further, the “inhibition zone (IZ)” value in the experiment on Pseudomonas aeruginosa came to 13 mm; in the experiment on Neisseria gonorrhoeae, 13 mm; with Saccharomyces cerevisiae it was 11 mm; in the experiment with Staphylococcus aureus, 12 mm; with Candida albicans, 12 mm; with Enterococcus faecalis, 12 mm. For the same compound, the “inhibition zone (IZ)” value in the experiment with Bacillus subtilis stood at 12 mm; in the experiment on Escherichia coli, 11 mm.

Consider `CC1(C)S[C@@H]2[C@H](NC(=O)[C@H](N)c3ccccc3)C(=O)N2[C@H]1C(=O)O` [AMPICILLIN], for which the “inhibition zone (IZ)” value in the experiment with Pseudomonas aeruginosa is given as 19 mm; in the experiment on Neisseria gonorrhoeae, 13 mm; in the experiment with Staphylococcus aureus it was 20 mm; in the experiment on Enterococcus faecalis, 30 mm; in the experiment with Bacillus subtilis, 18 mm; with Escherichia coli it was 11 mm.

For the compound `CCOC(=O)c1cc(-c2ccc(OC)cc2)nc2[nH]c(=S)[nH]c(=O)c12`, the Activity in the experiment with HepG2 [1] is listed as 1.018; with HepG2 [2], 1; with HepG2 [3] it was 0.927; in the experiment on NCI-H460 [4], 0.776; in the experiment with NCI-H460 [5], 0.948; with NCI-H460 [6], 0.915. Besides, the results for the Activity in the experiment with HepG2 [7] and in the experiment with NCI-H460 [8] were 0.977 and 0.646, respectively.

Take `O=C(c1ccc2ccccc2c1)c1cc(-c2ccccc2)nc2[nH]c(=S)[nH]c(=O)c12`: the “inhibition zone (IZ)” value is 11 mm with Pseudomonas aeruginosa; 12 mm with Neisseria gonorrhoeae; 12 mm in the experiment with Saccharomyces cerevisiae; 11 mm with Staphylococcus aureus; 10 mm in the experiment on Candida albicans; 11 mm with Enterococcus faecalis. The “inhibition zone (IZ)” value in the experiment with Bacillus subtilis and in the experiment with Escherichia coli was 10 mm each time.

`COc1ccc(-c2cc(C(=O)c3ccco3)c3c(=O)[nH]c(=S)[nH]c3n2)cc1`: the “inhibition zone (IZ)” value is on record as 11 mm with Pseudomonas aeruginosa; 12 mm in the experiment with Neisseria gonorrhoeae; 12 mm in the experiment on Saccharomyces cerevisiae; 11 mm with Staphylococcus aureus; 11 mm in the experiment on Candida albicans; 11 mm in the experiment on Enterococcus faecalis. Moreover, the “inhibition zone (IZ)” value in the experiment with Bacillus subtilis and in the experiment on Escherichia coli was 11 mm in each case.

For the compound NYSTATIN, the inhibition zone (IZ) in the experiment on Saccharomyces cerevisiae was found to be 11 mm; with Candida albicans, 12 mm.

Turning to `COc1ccc(-c2cc(C(=O)c3cccs3)c3c(=O)[nH]c(=S)[nH]c3n2)cc1`, the “inhibition zone (IZ)” value in the experiment with Pseudomonas aeruginosa is recorded as 11 mm; in the experiment with Neisseria gonorrhoeae, 14 mm; in the experiment on Saccharomyces cerevisiae, 12 mm; in the experiment on Staphylococcus aureus, 11 mm; with Candida albicans it was 12 mm; in the experiment with Enterococcus faecalis, 12 mm. Further, the “inhibition zone (IZ)” value in the experiment with Bacillus subtilis is given as 11 mm; with Escherichia coli, 12 mm.

As to `O=C(c1cccs1)c1cc(-c2ccccc2)nc2[nH]c(=S)[nH]c(=O)c12`, the Activity turned out to be 1.05 with HepG2 [1]; 1.005 in the experiment with HepG2 [2]; 0.85 with HepG2 [3]; 0.808 in the experiment with NCI-H460 [4]; 0.943 in the experiment with NCI-H460 [5]; 0.869 in the experiment on NCI-H460 [6]. For the same compound, the Activity in the experiment on HepG2 [7] is given as 0.905; in the experiment on NCI-H460 [8] it was 0.641. Moreover, the “inhibition zone (IZ)” value in the experiment with Pseudomonas aeruginosa came to 12 mm; in the experiment with Neisseria gonorrhoeae it was 13 mm; with Saccharomyces cerevisiae it was 12 mm; in the experiment with Staphylococcus aureus, 12 mm; in the experiment with Candida albicans, 13 mm; in the experiment with Enterococcus faecalis, 12 mm. The “inhibition zone (IZ)” value in the experiment on Bacillus subtilis and with Escherichia coli was 13 mm throughout.

For the compound `CCOC(=O)c1cc(-c2ccccc2)nc2[nH]c(=S)[nH]c(=O)c12`, the “inhibition zone (IZ)” value is given as 11 mm with Pseudomonas aeruginosa; 12 mm in the experiment on Neisseria gonorrhoeae; 12 mm in the experiment on Saccharomyces cerevisiae; 11 mm in the experiment on Staphylococcus aureus; 11 mm with Candida albicans; 11 mm with Enterococcus faecalis. For the same compound, the “inhibition zone (IZ)” value in the experiment with Bacillus subtilis and with Escherichia coli was 11 mm throughout.

Turning to `COC(=O)c1c(-c2ccccc2)nc2[nH]c(=S)[nH]c(=O)c2c1C(=O)OC`, the “inhibition zone (IZ)” value in the experiment on Pseudomonas aeruginosa is 16 mm; in the experiment on Neisseria gonorrhoeae, 15 mm; with Saccharomyces cerevisiae, 16 mm; in the experiment on Staphylococcus aureus it was 16 mm; in the experiment with Candida albicans, 15 mm; with Enterococcus faecalis, 15 mm. The “inhibition zone (IZ)” value in the experiment on Bacillus subtilis and with Escherichia coli was 16 mm in each case.

As to `COC(=O)c1c(-c2ccc(OC)cc2)nc2[nH]c(=S)[nH]c(=O)c2c1C(=O)OC`, the Activity with HepG2 [1] is given as 0.895; with HepG2 [2], 0.823; with HepG2 [3], 0.709; with NCI-H460 [4], 0.808; in the experiment with NCI-H460 [5], 0.962; in the experiment on NCI-H460 [6], 0.887. Moreover, the Activity came out at 0.786 in the experiment with HepG2 [7] and 0.743 with NCI-H460 [8]. The “inhibition zone (IZ)” value in the experiment with Pseudomonas aeruginosa is 14 mm; in the experiment with Neisseria gonorrhoeae, 14 mm; with Saccharomyces cerevisiae, 14 mm; in the experiment on Staphylococcus aureus it was 15 mm; in the experiment on Candida albicans, 14 mm; with Enterococcus faecalis, 14 mm. The “inhibition zone (IZ)” value with Bacillus subtilis and with Escherichia coli was 14 mm each time.

(Values after ChEMBL document CHEMBL1143745, “Utility of 6-amino-2-thiouracil as a precursor for the synthesis of bioactive pyrimidine derivatives” (2007).)
